In publication PMC3797290 (Experimental and Therapeutic Medicine, 2013):

What was measured:
[1] = tested on: E. coli 7–98; test: Interaction study, checkerboard titration; assay type: cell-based, Escherichia coli
[2] = tested on: P. aeruginosa 8–97; test: Interaction study, checkerboard titration; assay type: cell-based, Pseudomonas aeruginosa; conditions: antibiotic in combination with RNL (ranalexin)
[3] = tested on: E. coli 31–97; test: Interaction study, checkerboard titration; assay type: cell-based, Escherichia coli
[4] = tested on: MS S. aureus 14–99; test: Interaction study, checkerboard titration; assay type: cell-based, Staphylococcus aureus; conditions: antibiotic in combination with RNL (ranalexin)
Method in brief: (§1)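 Checkerboard titration of peptide plus clinical antibiotic against representative clinical MS S. aureus isolates in polypropylene microtiter plates. […] Mueller-Hinton broth, inoculum 5×10^5 cfu/ml, 18 h at 35°C in air. MIC is the lowest concentration inhibiting visible growth. FIC index = A/MICA + B/MICB; synergy ≤0.5.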

[5] = tested on: E. coli ATCC 25922; test: Interaction study, checkerboard titration; assay type: cell-based, Escherichia coli; conditions: antibiotic in combination with RNL (ranalexin)
[6] = tested on: MS S. aureus 21–99; test: Interaction study, checkerboard titration; assay type: cell-based, Staphylococcus aureus; conditions: antibiotic in combination with RNL (ranalexin)
[7] = tested on: MS S. aureus 56–96; test: Interaction study, checkerboard titration; assay type: cell-based, Staphylococcus aureus; conditions: antibiotic in combination with RNL (ranalexin)
[8] = tested on: P. aeruginosa; conditions: at 2 mg/l, in vitro, cited from earlier work; for effect on P. aeruginosa at 48 h: incubation continued for 48 h
[9] = tested on: MS S. aureus 15–99; test: Interaction study, checkerboard titration; assay type: cell-based, Staphylococcus aureus; conditions: antibiotic in combination with RNL (ranalexin)
Method in brief: as §1

[10] = antibiotic in combination with MG II (magainin II)
[11] = antibiotic in combination with RNL (ranalexin)

**Q.** Which FIC index [1, 10] does the source give for `CC(C)(O/N=C(\C(=O)N[C@@H]1C(=O)N2C(C(=O)[O-])=C(C[n+]3ccccc3)CS[C@H]12)c1csc(N)n1)C(=O)O` [CAZ, ceftazidime] here?
**A.** 0.312

**Q.** And the FIC index [2]?
**A.** 1.500

**Q.** And the FIC index [3, 10]?
**A.** 0.187

**Q.** With `CC[C@H]1OC(=O)[C@H](C)[C@@H](O[C@H]2C[C@@](C)(OC)[C@@H](O)[C@H](C)O2)[C@H](C)[C@@H](O[C@@H]2O[C@H](C)C[C@H](N(C)C)[C@H]2O)[C@](C)(OC)C[C@@H](C)C(=O)[C@H](C)[C@@H](O)[C@]1(C)O` [CLR, clarithromycin] as the compound, how does the FIC index [1, 10] read?
**A.** 1.500

**Q.** What about the FIC index [1, 11] of the same compound?
**A.** 0.312

**Q.** And the FIC index [2]?
**A.** 0.375

**Q.** And the FIC index [4]?
**A.** 0.250

**Q.** What about the FIC index [5] of the same compound?
**A.** 0.375

**Q.** And the FIC index [6]?
**A.** 0.250

**Q.** What about the FIC index [7] of the same compound?
**A.** 0.312

**Q.** What about the FIC index [3, 10] of the same compound?
**A.** 1.500

**Q.** What about the FIC index [3, 11] of the same compound?
**A.** 0.312

**Q.** And the “effect on P. aeruginosa cell growth at 24 h” value [8]?
**A.** no effect on cell growth

**Q.** And the “effect on P. aeruginosa at 48 h” value [8]?
**A.** bactericidal

**Q.** And the FIC index [9]?
**A.** 0.187

**Q.** With `CO/N=C(\C(=O)N[C@@H]1C(=O)N2C(C(=O)O)=C(CSc3nc(=O)c(=O)[nH]n3C)CS[C@H]12)c1csc(N)n1` [CRO, ceftriaxone] as the compound, how does the FIC index [1, 10] read?
**A.** 0.250

**Q.** What about the FIC index [1, 11] of the same compound?
**A.** 1.250

**Q.** And the FIC index [2]?
**A.** 0.750

**Q.** And the FIC index [4]?
**A.** 1.000

**Q.** And the FIC index [5]?
**A.** 1.000

**Q.** And the FIC index [6]?
**A.** 1.500

**Q.** What about the FIC index [7] of the same compound?
**A.** 1.500

**Q.** And the FIC index [3, 10]?
**A.** 0.312

**Q.** And the FIC index [3, 11]?
**A.** 1.250

**Q.** What about the FIC index [9] of the same compound?
**A.** 1.250

**Q.** What does the source list for `C[C@H]1c2cccc(O)c2C(=O)C2=C(O)[C@]3(O)C(=O)C(C(N)=O)=C(O)[C@@H](N(C)C)[C@@H]3[C@@H](O)[C@@H]21` [D, doxycycline]?
**A.** FIC index [1, 10]: 2.000; FIC index [1, 11]: 0.312; FIC index [2]: 0.312; FIC index [4]: 0.312; FIC index [5]: 0.312; FIC index [6]: 0.187; FIC index [7]: 0.312; FIC index [3, 10]: 1.250; FIC index [3, 11]: 0.375; FIC index [9]: 0.250

**Q.** With `C[C@@H](O)[C@H]1C(=O)N2C(C(=O)O)=C(S[C@@H]3CN[C@H](C(=O)N(C)C)C3)[C@H](C)[C@H]12` [MEM, meropenem] as the compound, how does the FIC index [1, 10] read?
**A.** 0.375

**Q.** And the FIC index [1, 11]?
**A.** 1.500

**Q.** And the FIC index [2]?
**A.** 1.000

**Q.** What about the FIC index [4] of the same compound?
**A.** 1.250

**Q.** What about the FIC index [5] of the same compound?
**A.** 0.750

**Q.** What about the FIC index [6] of the same compound?
**A.** 1.500

**Q.** And the FIC index [7]?
**A.** 1.250

**Q.** And the FIC index [3, 10]?
**A.** 0.375

**Q.** And the FIC index [3, 11]?
**A.** 1.000

**Q.** What about the FIC index [9] of the same compound?
**A.** 1.500

**Q.** Which FIC index [1, 10] does the source give for `CCN1CCN(C(=O)N[C@@H](C(=O)N[C@@H]2C(=O)N3[C@@H]2SC(C)(C)[C@@H]3C(=O)O)c2ccccc2)C(=O)C1=O` [PIP, piperacillin] here?
**A.** 0.250

**Q.** What about the FIC index [1, 11] of the same compound?
**A.** 1.000

**Q.** What about the FIC index [2] of the same compound?
**A.** 1.000

**Q.** And the FIC index [5]?
**A.** 0.750

**Q.** And the FIC index [3, 10]?
**A.** 0.312

**Q.** What about the FIC index [3, 11] of the same compound?
**A.** 1.250

**Q.** Which “effect on P. aeruginosa cell growth at 24 h” value [8] does the source give for `CC[C@H]1OC(=O)[C@H](C)[C@@H](O[C@H]2C[C@@](C)(OC)[C@@H](O)[C@H](C)O2)[C@H](C)[C@@H](O[C@@H]2O[C@H](C)C[C@H](N(C)C)[C@H]2O)[C@](C)(O)C[C@@H](C)C(=O)[C@H](C)[C@@H](O)[C@]1(C)O` [erythromycin] here?
**A.** no effect on cell growth

**Q.** And the “effect on P. aeruginosa at 48 h” value [8]?
**A.** bactericidal

**Q.** For amoxicillin-clavulanate [AMC], which FIC index [1, 10] is on record?
**A.** 0.187

**Q.** What about the FIC index [1, 11] of the same compound?
**A.** 1.000

**Q.** And the FIC index [2]?
**A.** 1.000

**Q.** And the FIC index [4]?
**A.** 1.000

**Q.** What about the FIC index [5] of the same compound?
**A.** 1.500

**Q.** And the FIC index [3, 10]?
**A.** 0.312

**Q.** And the FIC index [9]?
**A.** 1.500

**Q.** What does the source list for polymyxin E [POL-E]?
**A.** FIC index [1, 11]: 0.312; FIC index [2]: 0.250; FIC index [5]: 0.187; FIC index [3, 10]: 1.500; FIC index [3, 11]: 0.250
